An excerpt weighted towards active compounds, which were near 1.3% of everything screened.
EP2 antag – inhibitors of human EP2 prostaglandin E2 receptor; inhibition, % at 25 µM; hit rate 0.52% among 260,000; P43116; C6 glioma cells expressing human EP2, cAMP TR-FRET; cells stimulated with saturating PGE2;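 active = percent inhibition above 40 after rounding to a whole number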;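 note: rat C6 glioma host cells with rolipram phosphodiesterase inhibitor present; the protocol text gives 20 µM as final concentration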
Furin inh – human furin inhibition; purified furin, fluorogenic substrate cleavage; inhibition, % at 20 µM or 30 µM; P09958; hit rate 0.061% among 220,000; AID 463115; in the data active = inhibition above about 25%
Target sequence (P09958 108-714 limits assumed): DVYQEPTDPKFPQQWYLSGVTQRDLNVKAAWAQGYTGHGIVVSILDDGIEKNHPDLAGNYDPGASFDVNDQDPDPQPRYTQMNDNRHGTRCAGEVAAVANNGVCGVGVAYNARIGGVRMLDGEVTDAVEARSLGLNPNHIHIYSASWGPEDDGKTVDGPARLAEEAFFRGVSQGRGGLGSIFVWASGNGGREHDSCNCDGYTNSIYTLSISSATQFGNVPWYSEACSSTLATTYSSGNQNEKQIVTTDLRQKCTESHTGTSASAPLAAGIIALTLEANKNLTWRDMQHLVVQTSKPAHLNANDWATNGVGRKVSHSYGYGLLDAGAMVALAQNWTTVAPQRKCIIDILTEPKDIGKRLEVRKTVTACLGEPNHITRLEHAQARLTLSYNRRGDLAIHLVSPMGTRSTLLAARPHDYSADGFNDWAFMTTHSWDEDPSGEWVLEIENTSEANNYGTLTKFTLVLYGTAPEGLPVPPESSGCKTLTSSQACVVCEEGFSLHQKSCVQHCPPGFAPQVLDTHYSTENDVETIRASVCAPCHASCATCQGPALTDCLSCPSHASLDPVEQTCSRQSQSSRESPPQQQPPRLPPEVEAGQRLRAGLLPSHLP
NR2E3 ag-1 – activates human photoreceptor nuclear receptor NR2E3 | GST-NR2E3/biotin-RetCOR TR-FRET, 1536-well | inhibition of corepressor binding, % at 4.78 µM | hit rate 0.12% among 320,000;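 active = percent inhibition above the cutoff of mean plus 3 SD of all tested compounds, set per screening campaign, cut at about 20% in these data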;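 note: 0% = DMSO wells and 100% = biotin wells as full block of FRET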
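System: GST-tagged NR2E3 plus biotinylated RetCOR corepressor; Amount: 1.35 nM GST-tagged NR2E3 final; Dosing: single nominal compound dose of 4.8 µM; Schedule: 5 h incubation at 4 °C; Technique: TR-FRET with europium anti-GST and streptavidin-D2, 340 nm excitation; Controls: biotin wells as high control, 0.6% DMSO wells as low control.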
GASC-1 inh – inhibitors of human GASC-1 (JMJD2C) demethylase. GST-JMJD2C(1-420) H3K9me3 demethylation, DELFIA europium. hit rate 0.069% among 330,000. AID 2099. inhibition, % at 2.35 µM;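 active = more than half of a compound's replicate wells show inhibition beyond 50%, single wells judged on their own value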;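 note: signal counts dimethyl H3K9 product captured on neutravidin plate; 0% = median of DMSO wells and 100% = 0.3 times that DMSO median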
EP2 modulator – modulates human prostaglandin E2 receptor EP2 signaling; EP2-expressing cells, cAMP HTRF FRET, PGE2 co-stimulation; hit rate 0.83% among 260,000; induction, % at 25 µM;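 active = compounds whose cAMP rise, as percent of the full-agonist control response, exceeds 60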;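 note: rat C6 glioma line stably carrying human EP2 under a CMV promoter; the protocol text gives 20 µM as final concentration; 100% = response of wells given 1 µM PGE2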
NR2E3 ag-2 – human photoreceptor-specific nuclear receptor agonism; CHO-S Gal4-NCOR/VP16-NR2E3 two-hybrid, luciferase; Q9Y5X4; inhibition of corepressor binding, % at 3.98 µM; hit rate 0.35% among 360,000;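 active = inhibition above the mean of all tested compounds plus 3 SD, cut at about 70% in these data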;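 note: 0% = DMSO with NR2E3 transfected cells and 100% = cells lacking NR2E3 construct; higher means lower luciferase signal from less NR2E3 corepressor binding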
NR2E3 ag confirm – confirmation of human NR2E3 agonists; shares compounds with NR2E3 ag-2; CHO-S mammalian two-hybrid NR2E3-NCOR, luciferase luminescence; inhibition, % at 3.98 µM; hit rate 51% among 2,300;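 active = average inhibition above a cutoff equal to the mean inhibition of all tested compounds plus one SD, cut at about 70% in these data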;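 note: 0% = DMSO in NR2E3 cells and 100% = DMSO in cells lacking NR2E3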
GAL4-VP16 luc – counter-screen for NR2E3 agonists: GAL4-VP16 reporter inhibitors; AID 624379; hit rate 29% among 2,300; inhibition, % at 3.98 µM; CHO-S GAL4-VP16 luciferase reporter, luminescence; shares compounds with NR2E3 ag-2;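 active = mean inhibition above a cutoff equal to the average over all tested compounds plus one standard deviation, cut at about 70% in these data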;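 note: luciferase from a UAS reporter driven by GAL4-VP16 transactivation; 0% = DMSO with VP16-transfected cells and 100% = DMSO with cells lacking VP16; higher means less reporter light so more repression of VP16 activity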
* hit, by the source's call; x = no result shown.

SMILES | EP2 antag | Furin inh | NR2E3 ag-1 | GASC-1 inh | EP2 modulator | NR2E3 ag-2 | NR2E3 ag confirm | GAL4-VP16 luc
CC(=O)c1ccc(OCC(=O)NC(=O)NC2CCCCC2)cc1 | x | x | 1 | -1 | x | 61 | 22 | 55
COc1ccc(O)c(/C=N/NC(=S)NCCc2ccccc2)c1 | x | x | 4 | 13 | x | 35 | x | x
CCOC(=O)N=Nc1c2ccccc2c2nc3no[nH]c3nc12 | 18 | -23 | x | -36 | -70 | 89* | 99* | 100*
Cc1cccc(Nc2nc(NCc3ccco3)c3ccccc3n2)c1 | 35 | -7 | 5 | 3 | -91 | 74* | 100* | 87*
CC(C)c1ccc(CNc2nc(NCC3CC3)nc3ccsc23)cc1 | x | x | x | x | x | 64 | 48 | 45
Cc1cc(C(=O)NNc2ccccc2F)no1 | 8 | -16 | -4 | -19 | -20 | 50 | 48 | 0
Cc1ccc([C@H]2C(C(=O)O)=CC[C@@H](c3ccc(Cl)cc3)N2S(=O)(=O)c2ccccc2C)cc1 | x | x | x | 11 | x | 48 | 28 | 31
CS(=O)(=O)N(CC(=O)N1CCCCC1)c1ccccc1Cl | 9 | x | x | x | -20 | x | x | x
O=C(O)CCSc1nnc(COc2cccc3ccccc23)n1-c1ccccc1 | 5 | x | x | x | 8 | x | x | x
Cc1cccc(C2(O)CCN(C(=O)c3c(C)c4cc(C)ccc4n3C)CC2)c1 | 6 | x | x | x | -83 | x | x | x
Cc1ccc(S(=O)(=O)N2CCCCC2)cc1NCC(=O)Nc1ccc(Br)cc1F | x | x | x | x | x | 54 | 81* | 72*
O=S(=O)(C/C(=C/CO)S(=O)(=O)c1ccccc1)c1ccccc1 | 4 | -12 | 2 | -10 | -25 | 65 | 69 | -4
Cc1sc2ncnc(N3CCN(CCOc4ccc(Cl)cc4)CC3)c2c1C | 6 | -2 | 1 | 13 | -20 | 99* | 95* | 86*
Nc1cc(-c2cccs2)nn(CC(=O)N2CCCCC2)c1=O | 8 | x | x | x | -62 | x | x | x
COC(=O)c1cc(CSc2nc3ccccc3c(=O)n2C)oc1C | x | x | 4 | -3 | x | 87* | 83* | 71*
O=C(CN1CCC(N2CCCCC2)CC1)NCC1CCCO1 (stereo unspecified) | 10 | x | x | x | 10 | x | x | x
Cc1ccc2c(c1)c1ccc3c(c1n2C)C(=O)C=CC3=O | 16 | -13 | x | x | -59 | -14 | x | x
CCc1cccc(CC)c1NC(=O)CSc1nnc(-c2ccncc2)n1Cc1ccco1 | 11 | x | x | x | 13 | x | x | x
COCCNC(=S)N1CCC(NC(=O)c2cccc(F)c2)CC1 | 10 | x | x | x | -10 | x | x | x
CC(=O)N1CCc2cc(S(=O)(=O)NC3CCCc4ccccc43)ccc21 (stereo unspecified) | 21 | -19 | 3 | 10 | 9 | 67 | 56 | 53
CN1[C@@H](C(=O)NCCCN2CCOCC2)C[C@@H](c2ccc(F)cc2)NS1(=O)=O | x | x | x | x | 27 | x | x | x
COc1cccc(N2CCN(c3ncnc4c3[nH]c3ccccc34)CC2C)c1 (stereo unspecified) | 35 | -5 | -3 | -9 | -38 | x | x | x
Cn1c(Sc2nc3ccccc3n2C)nc2ccccc21 | 4 | -17 | -2 | -8 | -21 | 76* | 58 | 19
CCOc1cccc(/C(O)=C2/C(=O)C(=O)N(CCCN(C)C)C2c2ccc(C)o2)c1 (stereo unspecified) | 8 | x | x | x | 6 | x | x | x
Cc1ccc(S(=O)(=O)N2[C@@H](c3ccc(C(C)(C)C)cc3)C(C(=O)O)=CC[C@H]2c2cccc(Cl)c2)cc1 | x | x | x | 3 | x | 84* | 70 | 29
SMILES | EP2 antag | Furin inh | NR2E3 ag-1 | GASC-1 inh | EP2 modulator | NR2E3 ag-2 | NR2E3 ag confirm | GAL4-VP16 luc
CCOc1ccc(NC(=O)CSc2nnc(-c3ccccc3C)o2)cc1 | 23 | x | x | x | 16 | x | x | x
Clc1ccc(-c2nnc(CSc3nnc(-c4cccs4)n3Cc3ccccc3)o2)cc1 | 8 | -10 | 0 | -1 | 18 | 74* | 88* | 74*
CCCn1c(N2CCC(Cc3ccccc3)CC2)nc2c1c(=O)[nH]c(=O)n2C | 13 | 8 | 3 | -1 | 4 | 49 | 29 | 39
CCN(CC)CC(C)(C)C(=O)/C=C/c1ccc(/C=C/C(=O)C(C)(C)CN(CC)CC)cc1 | x | x | x | x | x | 103* | 96* | 56
COc1ccc(NC(=O)CSc2nc(-c3ccc(OC)c(OC)c3)cc(C(F)(F)F)n2)cc1 | 9 | x | x | x | -8 | x | x | x
CCOc1cc(C)c(S(=O)(=O)Nc2ccc3cn[nH]c3c2)cc1C | 5 | -7 | -3 | 6 | -39 | 91* | 86* | 70
c1ccc(CN2CCC(NC3CCCC3)C(c3ccccc3)C2)cc1 (stereo unspecified) | x | x | x | x | -15 | x | x | x
COc1ccccc1NC(=O)C(C)NC(c1ccccc1)c1ccccc1 (stereo unspecified) | x | x | 2 | -48 | x | -17 | x | x
CCOC(=O)c1ccc(S(=O)(=O)NC2CCC(C)CC2)cc1 (stereo unspecified) | x | x | 0 | -10 | x | 70 | 51 | 51
COCC(C)NC(=O)c1cnn2c(C(F)F)cc(-c3ccc(OC)cc3)nc12 (stereo unspecified) | 8 | x | x | x | 1 | x | x | x
COc1ccc(CCNC(=O)c2ccc(-c3ccc([N+](=O)[O-])cc3Cl)o2)cc1OC | 14 | -6 | 2 | -4 | -10 | -22 | x | x
O=C(Nc1ccc(S(=O)(=O)N2CCN(Cc3ccccc3)CC2)cc1)c1cnccn1 | 7 | -11 | 3 | -6 | -57 | 61 | 86* | 71*
CCc1nc2ccc(NC(=O)c3nc(-c4ccc(F)cc4)oc3C)cc2[nH]1 | 4 | x | x | x | -49 | x | x | x
COc1ccc2[nH]c(=O)c(C(c3nnnn3C(C)(C)C)N3CCN(c4ccccc4F)CC3)cc2c1 (stereo unspecified) | 8 | x | x | x | 30 | x | x | x
Nc1nc(O)c(N=Nc2ccc(S(N)(=O)=O)cc2)c(=O)[nH]1 | x | x | x | 2 | x | x | x | x
CCc1ccc(OC)c(S(=O)(=O)Nc2ccc(Cc3ccncc3)cc2)c1 | x | x | -1 | -2 | x | 99* | 86* | 74*
COc1cccc(NC(=O)COc2ccc(C3C(C#N)=C(N)Oc4n[nH]c(C)c43)cc2)c1 (stereo unspecified) | 20 | x | x | x | -123 | x | x | x
O=C(Nc1cccc(NC(=O)c2cccc(F)c2)n1)c1cccc(F)c1 | x | x | 2 | -22 | x | -52 | x | x
O=C(Nc1ccc(S(=O)(=O)N2CCCC2)cc1)C1CCCO1 (stereo unspecified) | 7 | x | x | x | 6 | x | x | x

From PubChem BioAssay
